Experimental data taken from ChEMBL document CHEMBL2069297, “Inhibition of galactosyltransferases by a novel class of donor analogues” (J Med Chem, 2012).
Calls of active or inactive are those of the source. The calls are words filed in the database; no cut-off is given here.

Experiments:
[1] = target: T1, Beta-1,4-galactosyltransferase 1 (Bos taurus) (UniProt P08037); test: Ratio of Km for the compound to Km for UDP-Gal in bovine beta-1,4-GalT
T1 sequence (whole entry): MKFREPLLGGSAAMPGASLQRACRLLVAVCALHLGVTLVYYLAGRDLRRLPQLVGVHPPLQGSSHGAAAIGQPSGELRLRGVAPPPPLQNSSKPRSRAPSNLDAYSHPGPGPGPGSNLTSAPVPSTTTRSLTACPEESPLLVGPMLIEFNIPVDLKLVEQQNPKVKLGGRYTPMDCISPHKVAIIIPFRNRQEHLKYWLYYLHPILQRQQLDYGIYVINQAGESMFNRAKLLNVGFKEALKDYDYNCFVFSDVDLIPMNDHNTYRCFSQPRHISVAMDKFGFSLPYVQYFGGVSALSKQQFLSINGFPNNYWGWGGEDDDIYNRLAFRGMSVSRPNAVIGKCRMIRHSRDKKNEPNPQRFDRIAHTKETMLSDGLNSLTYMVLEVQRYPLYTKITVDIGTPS

[2] = Inhibition of human GTB after 15 mins by Dixon plot analysis
Summary of the method: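 Radiochemical assay on human GTB (0.049 ng): UDP-Gal 26 μM with UDP-[3H]-Gal, Fucα1,2Galβ-O(CH2)7CH3 acceptor 500 μM, inhibitor 0–62.5 μM, in A/B buffer pH 7. Incubated 15 min at 37 °C, then quenched with water.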

[3] = Inhibition of Neisseria meningitidis alpha-1,4-GalT after 15 mins by Dixon plot analysis
Summary of the method: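 Radiochemical transfer assay with DTT-activated N. meningitidis LgtC (0.010 ng): UDP-Gal 0.57 μM plus UDP-[3H]-Gal, Lacβ-O(CH2)8CO2Me 2 mM, DTT 1.7 mM, inhibitor 0–12.5 μM, in A/B buffer pH 7. Incubated 15 min at 37 °C, stopped with water.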

[4] = target: N-acetyllactosaminide alpha-1,3-galactosyltransferase (Bos taurus, UniProt P14769); test: Inhibition of alpha-1,3-GalT in bovine after 15 mins by Dixon plot analysis
Chain of N-acetyllactosaminide alpha-1,3-galactosyltransferase (P14769 whole entry): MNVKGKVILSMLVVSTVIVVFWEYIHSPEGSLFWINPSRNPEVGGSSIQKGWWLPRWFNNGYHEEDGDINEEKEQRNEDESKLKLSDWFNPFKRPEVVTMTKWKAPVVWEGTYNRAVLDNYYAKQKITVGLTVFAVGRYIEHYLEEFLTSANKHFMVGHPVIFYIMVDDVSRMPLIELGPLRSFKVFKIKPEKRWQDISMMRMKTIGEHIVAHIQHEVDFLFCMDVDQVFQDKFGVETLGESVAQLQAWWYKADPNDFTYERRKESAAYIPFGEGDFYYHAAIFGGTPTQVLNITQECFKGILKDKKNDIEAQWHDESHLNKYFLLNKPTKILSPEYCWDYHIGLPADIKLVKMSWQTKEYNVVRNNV
Summary of the method: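 Bovine α-1,3-GalT (1.3 μg) in A/B buffer pH 7 with UDP-Gal 76 μM plus UDP-[3H]-Gal, Lacβ-O(CH2)8CO2Me 500 μM, and inhibitor 0–62.5 μM. Incubated 15 min at 37 °C, stopped with water; radiolabeled galactose transfer measured.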

[5] = Drug uptake in human HL60 cell endoplasmic reticulum at 100 uM after 24 hrs by confocal fluorescence microscopy; assay type: ADME, cell-based; details: hl-60, 24 h
Summary of the method: (§1)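 HL-60 cells were grown in RPMI 1640 with 16.7% (v/v) heat-inactivated FCS, L-glutamine and PenStrep. They were seeded at 10^6 cells/mL onto a glass coverslip and kept 24 h at 37 °C, 5% CO2 with the sodium-salt analogue at 100 μM. The coverslip was washed with medium to remove extracellular fluorophore. The compound's intrinsic blue fluorescence (λem 434 nm) was imaged by confocal microscopy at 364 nm.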

[6] = Drug uptake in human HL60 cell golgi apparatus at 100 uM after 24 hrs by confocal fluorescence microscopy; assay type: ADME, cell-based; details: hl-60, 24 h; summary of the method: as §1
[7] = Binding affinity to Neisseria meningitidis alpha-1,4-GalT after 15 mins by competitive binding assay
[8] = test system: Neisseria meningitidis; test: Binding affinity to Neisseria meningitidis alpha-1,4-GalT after 10 mins by fluorescence quenching assay
Summary of the method: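 Titration of the fluorescent donor analogue (200 nM final) with LgtC protein stock diluted 1/5 to 1/640 (eight dilutions) in A/B buffer (50 mM MOPS pH 7.0, 20 mM MnCl2, 1 mg/mL BSA). Emission read after 10 min at 37 °C (excitation 350 nm, emission 430 nm) and plotted against enzyme dilution. Run in triplicate.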

[9] = test system: Neisseria meningitidis; test: Binding affinity to Neisseria meningitidis alpha-1,4-GalT by fluorescence quenching assay in presence of unlabeled UDP-Gal and UDP

| SMILES | Ratio [1] | Ki [2] | Ki [3] | Ki [4] | other results |
| --- | --- | --- | --- | --- | --- |
| O=c1[nH]c(=O)n([C@@H]2O[C@H](COP(=O)(O)OP(=O)(O)O[C@H]3O[C@H](CO)[C@H](O)[C@H](O)[C@H]3O)[C@@H](O)[C@H]2O)cc1-c1ccccc1 | 6 | 48 µM | 6 µM | 76 µM |  |
| O=Cc1ccc(-c2cn([C@@H]3O[C@H](COP(=O)([O-])OP(=O)([O-])CC[C@H]4O[C@H](CO)[C@H](O)[C@H](O)[C@H]4O)[C@@H](O)[C@H]3O)c(=O)[nH]c2=O)s1.[Na+].[Na+] |  |  |  |  | Drug uptake [5]: Active; Drug uptake [6]: Active |
| O=Cc1ccc(-c2cn([C@@H]3O[C@H](COP(=O)([O-])OP(=O)([O-])O[C@H]4O[C@H](CO)[C@H](O)[C@H](O)[C@H]4O)[C@@H](O)[C@H]3O)c(=O)[nH]c2=O)s1.[Na+].[Na+] |  |  |  |  | Drug uptake [5]: Active; Drug uptake [6]: Active |
| O=Cc1ccc(-c2cn([C@@H]3O[C@H](COP(=O)(O)OP(=O)(O)O[C@H]4O[C@H](CO)[C@H](O)[C@H](O)[C@H]4O)[C@@H](O)[C@H]3O)c(=O)[nH]c2=O)s1 [listing 1 of 2 here] |  | 2.4 µM | 0.45 µM |  |  |
| COc1ccc(-c2cn([C@@H]3O[C@H](COP(=O)(O)OP(=O)(O)O[C@H]4O[C@H](CO)[C@H](O)[C@H](O)[C@H]4O)[C@@H](O)[C@H]3O)c(=O)[nH]c2=O)cc1 | 3.3 |  |  |  |  |
| O=c1ccn([C@@H]2O[C@H](COP(=O)(O)OP(=O)(O)O)[C@@H](O)[C@H]2O)c(=O)[nH]1 [URIDINE_DIPHOSPHATE] |  |  |  |  | IC50 [7]: 46 µM |
| O=Cc1ccc(-c2cn([C@@H]3O[C@H](COP(=O)(O)OP(=O)(O)CC[C@H]4O[C@H](CO)[C@H](O)[C@H](O)[C@H]4O)[C@@H](O)[C@H]3O)c(=O)[nH]c2=O)s1 [listing 1 of 2 here] |  |  |  |  | Activity [8]: Dose-dependent effect; Activity [9]: inactive |
| O=c1[nH]c(=O)n([C@@H]2O[C@H](COP(=O)(O)OP(=O)(O)O[C@H]3O[C@H](CO)[C@H](O)[C@H](O)[C@H]3O)[C@@H](O)[C@H]2O)cc1-c1ccco1 | 2 | 33 µM | 1.9 µM | 90 µM |  |
| O=Cc1ccc(-c2cn([C@@H]3O[C@H](COP(=O)(O)OP(=O)(O)O[C@H]4O[C@H](CO)[C@H](O)[C@H](O)[C@H]4O)[C@@H](O)[C@H]3O)c(=O)[nH]c2=O)s1 [listing 2 of 2 here] | 2 |  |  |  |  |
| O=Cc1ccc(-c2cn([C@@H]3O[C@H](COP(=O)(O)OP(=O)(O)CC[C@H]4O[C@H](CO)[C@H](O)[C@H](O)[C@H]4O)[C@@H](O)[C@H]3O)c(=O)[nH]c2=O)s1 [listing 2 of 2 here] |  | 3.8 µM | 1.7 µM | 18 µM |  |
